ChEMBL document CHEMBL4152207, “Discovery of potent and selective BRD4 inhibitors capable of blocking TLR3-induced acute airway inflammation” (Eur J Med Chem, 2018)
pIC50: −log10 of the molar value. Active and inactive are the calls of the source. The calls are words filed in the database; no cut-off is given here.

What was measured:
[1] = target: Acetylcholinesterase (Homo sapiens) (UniProt P22303); experiment: Inhibition of human recombinant ACHE using acetylthiocholine as substrate after 30 mins by spectrophotometric relative to control; parameters: scale not given: the % may be the effect or the level left
Method in brief: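 Run within a commercial off-target panel of receptors and enzymes, with compound tested at a single concentration of 10 μM.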

[2] = tested on: Mus musculus; experiment: Renal toxicity in mouse assessed as effect on CRE level at 1 to 50 mg/kg, ip dosed daily for 1 month; type: organism-based; settings: in vivo
[3] = target: Cannabinoid receptor 1 (Homo sapiens) (UniProt P21554); experiment: Displacement of [3H]CP 55940 from human recombinant CB1 receptor at 10 uM after 120 mins by scintillation counting analysis relative to control
Chain of Cannabinoid receptor 1 (Homo sapiens) (P21554 whole entry): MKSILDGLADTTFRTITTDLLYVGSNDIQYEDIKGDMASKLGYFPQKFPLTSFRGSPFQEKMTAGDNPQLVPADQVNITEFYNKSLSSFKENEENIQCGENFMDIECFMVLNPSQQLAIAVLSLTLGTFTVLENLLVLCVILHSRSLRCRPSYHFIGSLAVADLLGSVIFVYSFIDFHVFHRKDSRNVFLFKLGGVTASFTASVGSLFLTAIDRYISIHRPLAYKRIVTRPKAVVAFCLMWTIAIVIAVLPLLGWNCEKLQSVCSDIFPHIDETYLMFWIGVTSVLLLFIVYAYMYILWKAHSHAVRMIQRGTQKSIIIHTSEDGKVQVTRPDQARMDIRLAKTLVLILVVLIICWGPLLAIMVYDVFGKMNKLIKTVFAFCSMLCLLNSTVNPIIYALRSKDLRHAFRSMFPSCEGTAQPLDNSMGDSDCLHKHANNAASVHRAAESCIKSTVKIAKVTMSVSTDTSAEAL

[4] = target: D(1A) dopamine receptor (Homo sapiens) (UniProt P21728); experiment: Displacement of [3H]-SCH 23390 from human recombinant dopamine D1 receptor at 10 uM after 60 mins by scintillation counting analysis relative to control
Chain of D(1A) dopamine receptor (Homo sapiens) (P21728 whole entry): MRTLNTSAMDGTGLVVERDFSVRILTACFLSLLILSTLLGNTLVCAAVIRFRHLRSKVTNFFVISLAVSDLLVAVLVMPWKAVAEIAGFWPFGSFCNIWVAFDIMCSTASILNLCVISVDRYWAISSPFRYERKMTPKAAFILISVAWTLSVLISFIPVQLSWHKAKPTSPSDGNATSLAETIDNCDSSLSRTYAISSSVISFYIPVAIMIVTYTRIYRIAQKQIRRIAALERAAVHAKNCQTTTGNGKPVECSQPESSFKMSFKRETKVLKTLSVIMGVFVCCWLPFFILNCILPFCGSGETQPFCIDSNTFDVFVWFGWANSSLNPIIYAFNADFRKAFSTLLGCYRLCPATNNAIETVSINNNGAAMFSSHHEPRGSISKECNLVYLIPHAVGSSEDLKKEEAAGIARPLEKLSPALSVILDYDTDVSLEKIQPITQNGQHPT

[5] = tested on: Mus musculus; experiment: Hepatotoxicity in mouse assessed as effect on ALKP level at 1 to 50 mg/kg, ip dosed daily for 1 month; type: toxicity, organism-based; settings: in vivo
Method in brief: (§1)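 Groups of n = 5 mice were dosed daily at 1-50 mg/kg for one month. Liver function markers (albumin, globulin, ALK, ALT) were measured alongside body weight, blood counts and renal markers.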

[6] = AUC (0 to t) in rat at 10 mg/kg, iv; type: ADME, organism-based; settings: in vivo
[7] = target: B2 bradykinin receptor (Homo sapiens) (UniProt P30411); experiment: Displacement of [3H]bradykinin from human recombinant B2 receptor at 10 uM after 60 mins by scintillation counting analysis relative to control
[8] = target: Glutamate [NMDA] receptor (Homo sapiens) (UniProt Q05586+Q12879+Q13224+O15399+O60391+Q14957+Q8TCU5); experiment: Binding affinity to NMDA receptor (unknown origin) at 10 uM by antgonist radioligand assay relative to control; type: protein-complex assay
[9] = organism: Cavia porcellus; experiment: Binding affinity to guinea pig Sodium channel site 2 at 10 uM by antagonist radioligand assay relative to control; parameters: scale not given: the % may be the effect or the level left
[10] = target: Alpha-2A adrenergic receptor (Homo sapiens) (UniProt P08913); experiment: Binding affinity to adrenergic alpha2A receptor (unknown origin) at 10 uM by agonist radioligand assay relative to control
Chain of Alpha-2A adrenergic receptor (Homo sapiens) (P08913 whole entry): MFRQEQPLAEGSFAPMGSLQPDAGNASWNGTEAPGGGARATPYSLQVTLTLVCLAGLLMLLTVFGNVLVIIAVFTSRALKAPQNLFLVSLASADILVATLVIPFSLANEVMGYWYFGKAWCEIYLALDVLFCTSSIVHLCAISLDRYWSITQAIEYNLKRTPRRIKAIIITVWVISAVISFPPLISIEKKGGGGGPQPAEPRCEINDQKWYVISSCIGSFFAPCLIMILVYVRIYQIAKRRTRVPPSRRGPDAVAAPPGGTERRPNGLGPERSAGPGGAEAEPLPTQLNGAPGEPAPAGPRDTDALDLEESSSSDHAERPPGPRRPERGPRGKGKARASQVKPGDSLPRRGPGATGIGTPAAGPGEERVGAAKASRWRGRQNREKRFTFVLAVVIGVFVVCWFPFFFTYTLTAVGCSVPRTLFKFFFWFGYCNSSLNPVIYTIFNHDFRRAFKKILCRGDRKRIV

[11] = target: Inhibitor of nuclear factor kappa-B kinase subunit epsilon (Homo sapiens) (UniProt Q14164); experiment: Inhibition of human recombinant IKKepsilon using Ulight-FLGFTYVAP as substrate after 90 mins relative to control; parameters: scale not given: the % may be the effect or the level left
[12] = tested on: Mus musculus; experiment: Hepatotoxicity in mouse assessed as effect on albumin level at 1 to 50 mg/kg, ip dosed daily for 1 month; type: toxicity, organism-based; settings: in vivo; method in brief: as §1
[13] = target: Neuronal acetylcholine receptor; alpha4/beta2 (Homo sapiens) (UniProt P17787+P43681); experiment: Binding affinity to neuronal alpha4beta2 (unknown origin) at 10 uM by antgonist radioligand assay relative to control; type: protein-complex assay
[14] = target: cGMP-inhibited 3',5'-cyclic phosphodiesterase 3A (Homo sapiens) (UniProt Q14432); experiment: Displacement of [3H]cAMP from human recombinant PDE3A at 10 uM after 20 mins by scintillation counting analysis relative to control
[15] = target: MAO-A (amine oxidase [flavin-containing] A) (Rattus norvegicus, UniProt P21396); experiment: Displacement of [3H]Ro 41-1049 from rat MAO-A at 10 uM after 120 mins by scintillation counting analysis relative to control; settings: probe [3H]Ro 41-1049, read-out: Activity
Chain of MAO-A (amine oxidase [flavin-containing] A) (P21396 whole entry): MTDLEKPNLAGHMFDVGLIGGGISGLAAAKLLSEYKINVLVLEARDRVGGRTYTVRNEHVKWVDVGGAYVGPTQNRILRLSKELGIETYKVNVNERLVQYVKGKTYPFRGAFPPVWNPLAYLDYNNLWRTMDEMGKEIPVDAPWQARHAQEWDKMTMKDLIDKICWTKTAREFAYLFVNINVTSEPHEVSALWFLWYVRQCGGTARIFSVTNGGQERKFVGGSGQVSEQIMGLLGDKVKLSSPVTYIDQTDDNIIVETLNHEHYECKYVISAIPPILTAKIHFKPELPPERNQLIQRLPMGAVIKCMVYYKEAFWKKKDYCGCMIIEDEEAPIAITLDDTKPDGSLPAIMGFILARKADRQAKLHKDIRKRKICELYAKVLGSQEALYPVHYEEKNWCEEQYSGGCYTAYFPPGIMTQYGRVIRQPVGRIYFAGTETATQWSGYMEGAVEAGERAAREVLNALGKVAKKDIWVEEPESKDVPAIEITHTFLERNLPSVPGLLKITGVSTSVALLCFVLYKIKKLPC

[16] = tested on: Mus musculus; experiment: Pulmonary toxicity in mouse at 1 to 50 mg/kg, ip dosed daily for 1 month by histological analysis; type: organism-based; settings: in vivo
[17] = tested on: Mus musculus; experiment: Toxicity in mouse assessed as effect on nuetrophils level at 1 to 50 mg/kg, ip dosed daily for 1 month; type: organism-based; settings: in vivo
[18] = Cmax in rat at 20 mg/kg, po; type: ADME, organism-based; parameters: dose 20 mg/kg, route oral; settings: in vivo
[19] = target: CREB-binding protein (Homo sapiens, UniProt Q92793); experiment: Inhibition of CBP (unknown origin) after 1 hr by TR-FRET assay
Chain of CREB-binding protein (Q92793 whole entry): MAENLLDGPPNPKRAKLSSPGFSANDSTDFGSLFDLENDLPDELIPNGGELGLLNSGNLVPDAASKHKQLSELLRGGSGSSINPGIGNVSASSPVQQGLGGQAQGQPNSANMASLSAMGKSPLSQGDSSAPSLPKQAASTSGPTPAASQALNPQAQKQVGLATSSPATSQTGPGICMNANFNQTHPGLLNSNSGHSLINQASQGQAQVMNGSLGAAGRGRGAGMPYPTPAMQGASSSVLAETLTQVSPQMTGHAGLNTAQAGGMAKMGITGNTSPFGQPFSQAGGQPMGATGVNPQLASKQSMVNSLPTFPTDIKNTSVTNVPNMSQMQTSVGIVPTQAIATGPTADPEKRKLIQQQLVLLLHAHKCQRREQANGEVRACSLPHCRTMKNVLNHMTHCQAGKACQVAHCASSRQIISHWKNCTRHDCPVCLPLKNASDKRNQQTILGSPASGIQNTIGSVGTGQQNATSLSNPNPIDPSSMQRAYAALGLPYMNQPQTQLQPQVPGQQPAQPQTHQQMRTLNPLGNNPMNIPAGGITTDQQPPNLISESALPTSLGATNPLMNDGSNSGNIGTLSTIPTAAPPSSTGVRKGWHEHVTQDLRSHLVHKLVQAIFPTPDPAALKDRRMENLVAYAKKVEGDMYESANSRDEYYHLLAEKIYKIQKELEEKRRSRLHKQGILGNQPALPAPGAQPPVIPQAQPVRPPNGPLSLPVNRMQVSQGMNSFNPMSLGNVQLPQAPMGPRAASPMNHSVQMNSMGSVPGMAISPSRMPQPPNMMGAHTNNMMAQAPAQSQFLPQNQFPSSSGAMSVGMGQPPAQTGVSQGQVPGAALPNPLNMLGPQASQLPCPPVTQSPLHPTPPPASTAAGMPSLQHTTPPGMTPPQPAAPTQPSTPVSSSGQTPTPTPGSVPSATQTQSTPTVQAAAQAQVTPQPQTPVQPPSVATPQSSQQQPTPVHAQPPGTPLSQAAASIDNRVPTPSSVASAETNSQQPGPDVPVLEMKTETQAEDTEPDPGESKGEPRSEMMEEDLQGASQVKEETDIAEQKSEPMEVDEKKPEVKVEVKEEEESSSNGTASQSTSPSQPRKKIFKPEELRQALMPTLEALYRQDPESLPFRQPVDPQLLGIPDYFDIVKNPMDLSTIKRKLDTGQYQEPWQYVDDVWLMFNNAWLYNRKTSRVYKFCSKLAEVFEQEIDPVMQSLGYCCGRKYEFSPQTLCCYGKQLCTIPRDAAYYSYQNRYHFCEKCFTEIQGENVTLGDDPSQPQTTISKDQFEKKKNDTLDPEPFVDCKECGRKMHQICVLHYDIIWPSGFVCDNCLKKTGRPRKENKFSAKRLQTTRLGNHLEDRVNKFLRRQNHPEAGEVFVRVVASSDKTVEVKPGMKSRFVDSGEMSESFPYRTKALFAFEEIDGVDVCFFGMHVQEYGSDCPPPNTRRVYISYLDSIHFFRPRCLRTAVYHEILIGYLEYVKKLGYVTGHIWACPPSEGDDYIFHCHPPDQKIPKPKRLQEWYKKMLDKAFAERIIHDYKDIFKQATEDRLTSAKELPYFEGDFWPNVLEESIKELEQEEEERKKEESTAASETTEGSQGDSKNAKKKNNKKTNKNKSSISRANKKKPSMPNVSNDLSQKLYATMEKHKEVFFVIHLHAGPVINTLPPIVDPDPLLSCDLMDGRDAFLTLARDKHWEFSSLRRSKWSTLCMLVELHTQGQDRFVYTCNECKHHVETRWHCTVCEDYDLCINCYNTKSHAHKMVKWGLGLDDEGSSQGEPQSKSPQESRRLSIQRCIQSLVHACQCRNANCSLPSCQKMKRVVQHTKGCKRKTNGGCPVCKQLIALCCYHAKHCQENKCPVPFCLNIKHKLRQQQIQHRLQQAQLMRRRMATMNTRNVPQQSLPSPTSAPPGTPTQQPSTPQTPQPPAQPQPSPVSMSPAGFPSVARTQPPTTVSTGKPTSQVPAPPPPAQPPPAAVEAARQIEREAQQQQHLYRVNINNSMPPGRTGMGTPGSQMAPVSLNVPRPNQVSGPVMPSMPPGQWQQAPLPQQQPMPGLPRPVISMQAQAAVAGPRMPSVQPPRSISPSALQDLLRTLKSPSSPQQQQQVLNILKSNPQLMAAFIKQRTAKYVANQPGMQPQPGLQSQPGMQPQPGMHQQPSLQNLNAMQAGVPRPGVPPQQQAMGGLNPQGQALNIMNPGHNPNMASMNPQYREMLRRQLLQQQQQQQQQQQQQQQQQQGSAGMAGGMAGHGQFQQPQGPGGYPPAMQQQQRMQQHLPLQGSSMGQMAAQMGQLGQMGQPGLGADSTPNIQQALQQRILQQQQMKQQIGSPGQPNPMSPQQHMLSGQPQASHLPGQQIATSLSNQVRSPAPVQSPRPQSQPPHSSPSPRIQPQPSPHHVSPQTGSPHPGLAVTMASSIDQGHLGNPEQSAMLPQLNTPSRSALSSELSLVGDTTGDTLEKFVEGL
Method in brief: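 Isolated bromodomain in a kit TR-FRET assay. Inhibitor series 0.01 nM to 100 μM, incubated 1 h at room temperature. Excitation 340 nm, emission read at 620 and 670 nm with 100 μs delay and 500 μs window. IC50 from the sigmoidal plot of the 670/620 ratio against concentration. Mean of at least two runs.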

[20] = target: Inhibitor of nuclear factor kappa-B kinase subunit alpha (Homo sapiens) (UniProt O15111); experiment: Inhibition of human recombinant IKKalpha using Ulight-IkappaB-alpha as substrate after 30 mins relative to control; parameters: scale not given: the % may be the effect or the level left
[21] = target: Cholecystokinin receptor type A (Homo sapiens) (UniProt P32238); experiment: Displacement of [125I]CCK-8s from human recombinant CCK1 receptor at 10 uM after 60 mins by scintillation counting analysis relative to control
[22] = target: Tyrosine-protein kinase Lck (Homo sapiens) (UniProt P06239); experiment: Inhibition of human recombinant LCK using Ulight-Poly GAT[EAY(1:1:1)]n as substrate after 10 mins relative to control; parameters: scale not given: the % may be the effect or the level left
[23] = tested on: Mus musculus; experiment: Anti-inflammatory activity in poly(I:C)-induced airway inflammation C57BL/6 mouse model assessed as reduction in neutrophils recruitment into bronchoalveolar lavage fluid at 10 mg/kg, ip administered 1 day prior to poly(I:C) stimulation and redosed on day 2 followed by poly(I:C) stimulation by trypan blue staining-based hemocytometric analysis; type: functional, organism-based
[24] = target: 5-hydroxytryptamine receptor 1A (Homo sapiens) (UniProt P08908); experiment: Displacement of [3H]8-OH-DPAT from recombinant human 5-HT1A receptor at 10 uM after 60 mins by scintillation counting analysis relative to control
Chain of 5-hydroxytryptamine receptor 1A (Homo sapiens) (P08908 whole entry): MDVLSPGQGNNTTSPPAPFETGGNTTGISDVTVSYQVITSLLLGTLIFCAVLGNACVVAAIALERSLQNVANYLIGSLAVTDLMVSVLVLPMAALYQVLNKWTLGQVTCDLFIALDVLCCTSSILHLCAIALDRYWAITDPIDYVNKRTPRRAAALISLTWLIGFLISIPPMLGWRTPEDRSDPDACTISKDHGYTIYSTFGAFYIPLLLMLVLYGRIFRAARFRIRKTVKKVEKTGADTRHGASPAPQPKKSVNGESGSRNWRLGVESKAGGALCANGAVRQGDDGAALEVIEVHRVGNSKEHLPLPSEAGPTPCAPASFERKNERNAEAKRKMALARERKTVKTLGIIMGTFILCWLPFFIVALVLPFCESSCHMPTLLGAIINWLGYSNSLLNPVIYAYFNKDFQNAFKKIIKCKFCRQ

[25] = target: Sodium-dependent serotonin transporter (Homo sapiens) (UniProt P31645); experiment: Binding affinity to human serotonin transporter at 10 uM by antagonist radioligand assay relative to control; parameters: scale not given: the % may be the effect or the level left
[26] = tested on: Mus musculus; experiment: Hepatotoxicity in mouse at 1 to 50 mg/kg, ip dosed daily for 1 month by histological analysis; type: toxicity, organism-based; settings: in vivo
[27] = tested on: Mus musculus; experiment: Anti-inflammatory activity in poly(I:C)-induced airway inflammation C57BL/6 mouse model assessed as reduction in mCIG5 expression in lung at 10 mg/kg, ip administered 1 day prior to poly(I:C) stimulation and redosed on day 2 followed by poly(I:C) stimulation; type: functional, organism-based
Method in brief: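 Male C57BL/6J mice, 12 weeks old, were given 10 mg/kg i.p. one day before stimulation. The next day they got a second dose, immediately followed by intranasal poly(I:C) (300 μg in 50 μL PBS) or PBS alone. Compound was taken up in DMSO and diluted in 10% hydroxypropyl β-cyclodextrin in PBS. Mice were euthanized one day later and lung tissue was collected for cytokine expression.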

[28] = target: Adenosine receptor A2a (Homo sapiens) (UniProt P29274); experiment: Displacement of [3H]-CGS 21680 from human recombinant adenosine A2A receptor at 10 uM after 120 mins by scintillation counting analysis relative to control
[29] = tested on: Mus musculus; experiment: Toxicity in mouse assessed as effect on body weight at 1 to 50 mg/kg, ip dosed daily for 1 month; type: organism-based; settings: in vivo
[30] = Half life in rat at 10 mg/kg, iv; type: ADME, organism-based; settings: in vivo
[31] = target: Glucocorticoid receptor (Homo sapiens) (UniProt P04150); experiment: Displacement of [3H]dexamethasone from human GR at 10 uM after 360 mins by scintillation counting analysis relative to control

In the case of Cc1cc(/N=N/c2ccc(S(=O)(=O)NC3CCCC3)cc2)c(N)cc1O, the Activity [1] was 11.7%, the Activity [2] was “Non-Toxic” and the Activity [3] was 24.7%. For the same molecule, the Activity [4] was 21.9%, the Activity [5] was “Non-Toxic” and the AUC(0-t) [6] was 11400 ng·h/mL. The Activity [7] was -2.4%, the Activity [8] was 17% and the Activity [9] was 27.7%. The Activity [10] was 3%, the Activity [11] was -26.2% and the Activity [12] was “Non-Toxic”. For the same molecule, the Activity [13] was -2.9%, the Activity [14] was 46% and the inhibition at 2 h, 10 µM [15] was 49.8%. The Activity [16] was “Non-Toxic”, the Activity [17] was “Non-Toxic” and the Cmax [18] was 36 ng/mL. The pIC50 [19] was < 5.00, the Activity [20] was -14.2% and the Activity [21] was 17.4%. For the same molecule, the Activity [22] was -20.6%, the Activity [23] was “Active” and the Activity [24] was -0.1%. For the same molecule, the Activity [25] was 15%, the Activity [26] was “Non-Toxic” and the Activity [27] was “Active”. For the same molecule, the Activity [28] was 38.1%, the Activity [29] was “Non-Toxic” and the half-life [30] was 49.8 min. The Activity [31] was 15%.
